Experimental data gathered from unrelated publications.
Protocols differ between the studies behind these lines.
Target: Mitogen-activated protein kinase 7 (MAPK7, Homo sapiens, UniProt Q13164)

| Compound | effect on | technique | concentration | remaining binding |
| --- | --- | --- | --- | --- |
| N[C@H]1CCN(c2nccc(-c3cnn4ncccc34)n2)C1 | binding | – | 1 µM | 100% |
| FC(F)(F)Oc1cccc(-c2cnc3ccc(-c4ccncc4)nn23)c1 | cell-free assay | competition with immobilised ligand | 5 µM | 99% |
| O=C(Nc1c[nH]nc1C(=O)NC1CCNCC1)c1cc(F)cc(F)c1 | binding | competition with immobilised ligand | 1 µM | 83% |
| CN([C@@H]1CCc2c(CC(=O)O)c3cc(S(C)(=O)=O)ccc3n2C1)S(=O)(=O)c1ccc(F)cc1 | cell-free assay | competition with immobilised ligand | 1 µM | 96% |
| c1cnn2ncc(-c3ccnc(N4CCC45COC5)n3)c2c1 | binding | – | 1 µM | 87% |
| Nc1ncc2c(n1)-c1c([nH]c3ccc(C#CC4CC4)cc13)CCCC2 | binding | competition with immobilised ligand | 1 µM | 85% |
| c1cncc(-c2cccc(Nc3nccc(NC4CCCCC4)n3)c2)c1 | binding | competition with immobilised ligand | 10 µM | 92% |
| O=C(NCCCN1CCOCC1)c1ccc(Nc2ncc(Cl)c(-c3ccc(Cl)s3)n2)cc1 | binding | competition with immobilised ligand | 1 µM | 28% |
| CN(c1ccnc(CNc2nc(Nc3ccc4c(c3)CC(=O)N4)ncc2C(F)(F)F)n1)S(C)(=O)=O | cell-free assay | competition with immobilised ligand | 1 µM | 78% |
| C[C@@H](c1ccc(-n2cnc3c(N)ncnc32)cc1)N1CCc2nn(C)c(Cc3ccccc3)c2C1=O | binding | competition with immobilised ligand | 0.1 µM | 89% |
| COc1cc(C(=O)N2CCC(N3CCN(C)CC3)CC2)ccc1Nc1ncc2c(n1)N(C)c1ccccc1C(=O)N2C | binding | competition with immobilised ligand | 10 µM | 0.05% |
| O=C(Nc1cnc(Oc2ccc(F)cc2)nc1)N1CCc2ncccc2[C@@H]1c1ccc(F)cc1 | cell-free assay | competition with immobilised ligand | 1 µM | 96% |
| C[C@H]1CCN(c2nccc(-c3cnn4ncccc34)n2)C1 | binding | – | 1 µM | 93% |
| CNC(=O)Nc1ccc2c(c1)[C@@]1(CC2)OC(=O)N(CC(=O)N(Cc2ccc(F)cc2)[C@@H](C)C(F)(F)F)C1=O | cell-free assay | competition with immobilised ligand | 1 µM | 85% |
| COc1cnc(Nc2cccc(S(N)(=O)=O)c2)nc1N1CCN(c2ccccc2)C(=O)C1 | binding | competition with immobilised ligand | 1 µM | 100% |
| Cc1cnc(Nc2ccc(C(=O)N3CCC(N4CCCC4)CC3)cc2)nc1-c1cc2ccccc2s1 | binding | competition with immobilised ligand | 1 µM | 21% |
| CNC(=O)[C@@H]1CC[C@@H](n2c(-c3ccc4cnccc4c3)nc3ccc(C(=O)NCc4cccc(C(N)=O)c4)cc32)C1 | binding | competition with immobilised ligand | 1 µM | 100% |
| F[C@@H]1CCN(c2nccc(-c3cnn4ncccc34)n2)C1 | binding | – | 1 µM | 100% |
| C[C@@]1(Cc2ccc(C#N)cc2)C(=O)N(c2cc(Cl)cc(Cl)c2)c2ncc(C(=O)NC3(c4nc(C5CCC5)no4)CC3)n21 | cell-free assay | competition with immobilised ligand | 1 µM | 100% |
| CC1CCCN1c1nccc(-c2cnn3ncccc23)n1 (centres unmarked) | binding | – | 1 µM | 100% |
| CN(C)C(=O)Cn1cc(-c2nc([C@@](C)(c3ccc(-c4cnc(N)nc4)cc3)C3CC3)no2)cn1 | cell-free assay | competition with immobilised ligand | 1 µM | 90% |
| CN(C)c1ncc(F)c(-c2cnn3ncccc23)n1 | binding | – | 1 µM | 99% |
| O=C(c1ccc(Nc2ncc(Cl)c(-c3cc4ccccc4s3)n2)cc1)N1CCC(N2CCCC2)CC1 | binding | competition with immobilised ligand | 1 µM | 60% |
